# Measurements gathered from unrelated publications.
# Lines come from different studies, so protocols differ.
# Observed: enzyme activity
# Mode: inhibitor
# CA2: Carbonic anhydrase 2 (CA2, Bos taurus, UniProt P00921)
# YCK2: Serine/threonine protein kinase YCK2 (YCK2, Candida albicans, UniProt A0A1D8PKB4)
# MTOR: Serine/threonine-protein kinase mTOR (MTOR, Homo sapiens, UniProt P42345)
# CDK6 with cyclin D3: Cyclin-dependent kinase 6, with cyclin D3 (CDK6, Homo sapiens, UniProt Q00534)
# EGFR: Epidermal growth factor receptor (EGFR, Homo sapiens, UniProt P00533)
SMILES,target,test,IC50
Nc1cnccc1Nc1ccc(Cl)c(Cl)c1,"SMUG1 (Homo sapiens, UniProt Q53HV7)",,> 100000 nM
O=C1C[C@@H](c2ccc(O)cc2)Oc2cc(O)cc(O)c21,CA2,absorbance,68900 nM
c1ccc(-c2n[nH]cc2-c2ccncn2)nc1,YCK2,ADP detection,1600 nM
NS(=O)(=O)c1ccc(-n2nc(C(=O)NN=Cc3ccc(O)cc3)cc2-c2ccccc2)cc1,"Serine/threonine-protein kinase B-raf (BRAF, Homo sapiens, UniProt P15056, V600E)",,18500 nM
Clc1ccc(Nc2ccncc2)cc1Cl,"DNA-3-methyladenine glycosylase (Homo sapiens, UniProt P29372)",,> 99000 nM
COc1ccc(-c2ccc3c(N4CCOC[C@@H]4C)nc(N4CCOC[C@@H]4C)nc3n2)cc1COC(=O)CCOCCOCCOCCONC(=O)c1ccc(F)c(F)c1Nc1ccc(I)cc1F,MTOR,FRET,40.5 nM
O=C1C(=O)N(CCn2ncc3c(=O)[nH]cnc32)c2ccc(Cl)cc21,CDK6 with cyclin D3,ADP detection,603 nM
CC(=O)c1nc2ccccc2n1Cc1cn([C@@H]2OC[C@@H](O)[C@H](O)[C@H]2O)nn1,EGFR,,132 nM
O=C1CCC(N2C(=O)c3ccccc3C2=O)C(=O)N1 (stereo not drawn),EGFR,,1130 nM
c1coc(-c2n[nH]cc2-c2ccnc3ccccc23)c1,YCK2,ADP detection,830 nM
COc1c(Cl)cccc1Nc1c(-c2ccncc2OC[C@@H]2COCCO2)[nH]c2c1C(=O)NCC2,EGFR,TR-FRET,< 0.5 nM
CNS(=O)(=O)c1ccc(Nc2ncc(C(F)(F)F)c(N3CCC(C)(O)CC3)n2)c(C)c1,CDK6 with cyclin D3,radiometric,794 nM
Cn1cc(-c2ccnc3ccccc23)c(-c2ccccn2)n1,YCK2,ADP detection,550 nM
COc1ccc(-c2ccc3c(N4CCOC[C@@H]4C)nc(N4CCOC[C@@H]4C)nc3n2)cc1COCCOCCOCCOCCONC(=O)c1ccc(F)c(F)c1Nc1ccc(I)cc1F,MTOR,FRET,28 to 40 nM
N=C(N)c1ccc(OCCCCCOc2ccc(C(=N)N)cc2)cc1,"Neutrophil elastase (ELANE, Homo sapiens, UniProt P08246)",absorbance,> 100000 nM
c1ccc(-c2n[nH]cc2-c2ccncc2)nc1,YCK2,ADP detection,520 nM
O=C(/C=C/c1ccc(F)cc1)c1nc2ccccc2n1Cc1cn([C@@H]2OC[C@@H](O)[C@H](O)[C@H]2O)nn1,EGFR,,75 nM
COc1ccc(N2CCN(Cc3cn4c(-c5ccc(Br)cc5)nnc4s3)CC2)cc1,"Ferroptosis suppressor protein 1 (AIFM2, Homo sapiens, UniProt Q9BRQ8)",absorbance,34 nM
NS(=O)(=O)c1ccc(Nc2nc3nc(=S)[nH]c(-c4cccc(O)c4)c3s2)cc1,CA2,absorbance,62.7 nM
Cc1cc2c(cc1C)N[C@H](c1ccccc1)[C@@H](O)C(=O)N2,MTOR,,144 nM
CNS(=O)(=O)c1ccc(Nc2ncc(C(F)(F)F)c(N3CCC[C@](C)(O)C3)n2)c(C)c1,CDK6 with cyclin D3,radiometric,3550 nM
Cc1cc(O)c(-c2ccc([C@@H](C)CN(C)C)cc2)c2c1[nH]c(=O)c1sccc12,"Cyclin-dependent kinase 6, with cyclin D1 (CDK6, Homo sapiens, UniProt Q00534)",,> 1000 nM
CNS(=O)(=O)c1ccc(Nc2ncc(C(F)(F)F)c([C@H]3CC[C@](C)(O)CC3)n2)c(C)c1,CDK6 with cyclin D3,radiometric,715 nM
CNC(c1ccccc1)c1c(N)[nH]c(=O)[nH]c1=O (stereo not drawn),EGFR,,4600 nM
